Reference: ChEMBL document CHEMBL3758135 (J Nat Prod, 2015)

Tests used:
Prostaglandin E synthase = target: T1, Prostaglandin E synthase (Homo sapiens, UniProt O14684); assay: Inhibition of mPGES-1 in human IL-1beta-stimulated A549 cell microsomes assessed as reduction of PGE2 formation from PGH2 preincubated for 15 mins by HPLC analysis; format: cell-based
T1 sequence (O14684 whole entry): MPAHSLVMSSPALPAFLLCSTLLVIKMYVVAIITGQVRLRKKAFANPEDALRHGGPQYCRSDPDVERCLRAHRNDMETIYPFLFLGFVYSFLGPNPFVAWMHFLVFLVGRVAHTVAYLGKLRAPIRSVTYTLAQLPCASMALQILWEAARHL
Method in brief: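 A549 cells stimulated with 2 ng/mL IL-1β for 72 h at 37 °C, 5% CO2, then sonicated and homogenized. Microsomal pellet collected at 174000g, 1 h, 4 °C. Membranes diluted in 0.1 M K3PO4, pH 7.4, with 2.5 mM glutathione. Compound or vehicle added for 15 min at 4 °C. Reaction started with 20 μM PGH2, stopped after 1 min with FeCl2/citric acid containing 11β-PGE2 internal standard. PGE2 measured by SPE-HPLC.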

Histone deacetylase = assay: Inhibition of HDAC in human HeLa cell nuclear extract using BML-KI104 Fluor de Lys as substrate by fluorescence-based assay

| IC50 (Prostaglandin E synthase) | IC50 (Histone deacetylase) | Structure (SMILES) |
| --- | --- | --- |
| 2000 nM | 84.2 µM | COc1cc(/C=C/C(=O)CC(=O)/C=C/c2ccc(OC/C=C(\C)CC/C=C(\C)CCC=C(C)C)c(OC)c2)ccc1O |
| 2000 nM | 347 µM | COc1cc(/C=C/C(=O)CC(=O)/C=C/c2ccc(OCC=C(C)C)c(OC)c2)ccc1OCC=C(C)C |
| 2000 nM | 786 µM | COc1cc(/C=C/C(=O)C(C/C=C(\C)CCC=C(C)C)(C/C=C(\C)CCC=C(C)C)C(=O)/C=C/c2ccc(OC/C=C(\C)CCC=C(C)C)c(OC)c2)ccc1OC/C=C(\C)CCC=C(C)C |
| 2000 nM | 122 µM | COc1cc(/C=C/C(=O)CC(=O)/C=C/c2ccc(OC/C=C(\C)CC/C=C(\C)CCC=C(C)C)c(OC)c2)ccc1OC/C=C(\C)CC/C=C(\C)CCC=C(C)C |
| 930 nM | 5620 µM | COc1cc(/C=C/C(=O)CC(=O)/C=C/c2ccc(OCC=C(C)C)c(OC)c2)ccc1O |
| 2000 nM | – | COc1cc(/C=C/C(=O)C(CC=C(C)C)(CC=C(C)C)C(=O)/C=C/c2ccc(OCC=C(C)C)c(OC)c2)ccc1OCC=C(C)C |
| 1020 nM | 495 µM | COc1cc(/C=C/C(=O)CC(=O)/C=C/c2ccc(OC/C=C(\C)CCC=C(C)C)c(OC)c2)ccc1O |
| 2000 nM | 188 µM | COc1cc(/C=C/C(=O)CC(=O)/C=C/c2ccc(OC/C=C(\C)CCC=C(C)C)c(OC)c2)ccc1OC/C=C(\C)CCC=C(C)C |
| 220 nM | – | COc1cc(/C=C/C(=O)CC(=O)/C=C/c2ccc(O)c(OC)c2)ccc1O [CURCUMIN] |
| 2000 nM | – | COc1cc(/C=C/C(=O)C(CC=C(C)C)C(=O)/C=C/c2ccc(OCC=C(C)C)c(OC)c2)ccc1OCC=C(C)C |
| 2000 nM | 217 µM | COc1cc(/C=C/C(=O)C(C/C=C(\C)CCC=C(C)C)C(=O)/C=C/c2ccc(OC/C=C(\C)CCC=C(C)C)c(OC)c2)ccc1OC/C=C(\C)CCC=C(C)C |
